Assay results pooled from the literature.
Lines come from different studies, so protocols differ.
Target: Serine/threonine-protein kinase NLK (NLK, Homo sapiens, UniProt Q9UBE8)
Sequence (Q9UBE8 1-527, as in one of the studies): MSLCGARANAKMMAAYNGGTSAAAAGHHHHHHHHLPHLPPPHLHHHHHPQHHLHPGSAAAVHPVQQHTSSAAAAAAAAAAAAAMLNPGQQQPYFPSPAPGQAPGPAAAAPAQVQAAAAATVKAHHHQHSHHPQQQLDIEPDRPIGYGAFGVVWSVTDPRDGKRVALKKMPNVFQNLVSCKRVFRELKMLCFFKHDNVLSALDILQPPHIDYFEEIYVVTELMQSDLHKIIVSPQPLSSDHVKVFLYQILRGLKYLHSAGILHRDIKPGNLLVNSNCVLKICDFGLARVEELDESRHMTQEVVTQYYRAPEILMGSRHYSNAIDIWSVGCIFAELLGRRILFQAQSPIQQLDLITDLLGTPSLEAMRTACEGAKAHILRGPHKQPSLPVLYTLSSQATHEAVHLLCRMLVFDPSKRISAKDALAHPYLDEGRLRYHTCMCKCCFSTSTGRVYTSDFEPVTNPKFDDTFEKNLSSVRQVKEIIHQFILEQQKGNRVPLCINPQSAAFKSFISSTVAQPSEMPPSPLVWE

| Compound | assay | conditions | quantity | result |
| --- | --- | --- | --- | --- |
| O=C(Nc1cnn(-c2csc(C(=O)NC3COC3)c2)c1)Nc1c(F)cccc1Cl | enzyme activity, inhibitor | 5 µM | remaining activity | 87.4% |
| Cc1ccc(NC(=O)c2ccc(C)c(C(F)(F)F)c2)cc1C#Cc1nn(C2CCC(O)CC2)c2ncnc(N)c12 (stereo not shown) | cell-free assay | 10 µM | remaining signal | 82% |
| N#CCCc1ccc2c(c1)-c1[nH]c3ccc([N+](=O)[O-])cc3c1CC(=O)N2 | cell-free assay | 0.5 µM | remaining signal | 89.7% |
| Cn1cncc1C1=CN(c2ncnc3[nH]cnc23)CCS1 | enzyme activity, inhibitor, radiometric | 50 nM | inhibition | 19.6% |
| CC(C)(C)c1nc2c(s1)c1nc(N)ncc1c1ccc(NS(=O)(=O)c3c(F)cccc3F)c(F)c12 | enzyme activity, inhibitor, radiometric | 1 µM | remaining activity | 91% |
| Cc1ccc(C(=O)Nc2ccc(CN3CCN(C)CC3)c(C(F)(F)F)c2)cc1C#Cc1cnc2cccnn12 | cell-free assay | 23.5 nM | remaining signal | 52% |
| CSc1cccnc1N1CCN(Cc2nc3ccccc3[nH]2)CC1 | binding, competition with immobilised ligand | 1 µM | remaining binding | 100% |
| Cc1cnc(NC2CCOCC2)nc1-n1cnc(C(=O)NC(CN)c2cc(F)cc(Cl)c2)c1 (stereo not shown) | enzyme activity, inhibitor, radiometric | 1 µM | remaining activity | 47% |
| CCN(CC)CCNC(=O)c1c(C)[nH]c(/C=C2\C(=O)Nc3ccc(F)cc32)c1C | enzyme activity, inhibitor | 0.3 µM | inhibition | -7% |
| COc1cc(-c2cn(C3CCc4c(F)cccc4N(CC(F)(F)F)C3=O)nn2)ccc1-n1cnc(C)c1 (stereo not shown) | cell-free assay, competition with immobilised ligand | 1 µM | remaining binding | 100% |
| CCCOc1ccc(OC)c(F)c1C(=O)c1ccc(C(=O)N[C@@H]2CNC[C@H]2NC(=O)c2ccc3[nH]ncc3c2)cc1 | enzyme activity, inhibitor | 10 µM | remaining activity | 59% |
| O=C(NCCCC1CCCCC1)c1ccc(CNC(=O)c2cnn(-c3ccccc3)c2C(F)(F)F)cc1 | cell-free assay, competition with immobilised ligand | 0.1 µM | remaining binding | 100% |
| CNC(=O)c1cc(Oc2ccc(NC(=O)Nc3ccc(Cl)c(C(F)(F)F)c3)cc2)ccn1 | enzyme activity, inhibitor | 0.3 µM | inhibition | -5% |
| NS(=O)(=O)c1cc(NC(=O)Cc2ccccc2)ccc1Oc1cccc(Cl)c1 | cell-free assay, competition with immobilised ligand | 1 µM | remaining binding | 100% |
| O=C1NC(=O)c2cc(Nc3ccc(F)cc3)c(Nc3ccc(F)cc3)cc21 | cell-free assay | 0.5 µM | remaining signal | 103% |
| CC(C)(O)c1cncc(-c2nc3ccc(F)cc3n2C2CC2)c1 | cell-free assay, competition with immobilised ligand | 1 µM | remaining binding | 100% |
| Nc1ncnc2occ(-c3ccc(NC(=O)Nc4cc(C(F)(F)F)ccc4F)cc3)c12 | cell-free assay | 20 µM | remaining signal | 19% |
| C[C@H](c1ccnc(Nc2nc3ccc(-c4cc(N(C)C)ncn4)cc3[nH]2)c1)N1CCN(C(=O)CC(F)(F)F)CC1 | cell-free assay, competition with immobilised ligand | 0.1 µM | remaining binding | 88% |
| Cc1ccc(Nc2nccc(N(C)c3ccc4c(C)n(C)nc4c3)n2)cc1S(N)(=O)=O | enzyme activity, inhibitor | 0.3 µM | inhibition | 19% |
